Source: paper PMC3731742 (Journal of biomolecular screening, 2011)
Where “and” joins values, the source holds several entries; their conditions need not be identical. Equal values may be shown once. Read-outs that look alike come from different tables or passages of the source.

Experiments:
TAg = conditions: read-out: IC50 for MAL2-11B; ref 21 (Huryn et al.); cited from earlier work
[1] = target: SV40 large T antigen ATPase activity (Simian virus 40, UniProt P03070); assay: SV40 TAg ATPase primary assay; assay type: biochemical; conditions: 1% DMSO; for IC50: 1536-well, ADP Hunter, 1 mM ATP
Chain of SV40 large T antigen ATPase activity (P03070 whole entry): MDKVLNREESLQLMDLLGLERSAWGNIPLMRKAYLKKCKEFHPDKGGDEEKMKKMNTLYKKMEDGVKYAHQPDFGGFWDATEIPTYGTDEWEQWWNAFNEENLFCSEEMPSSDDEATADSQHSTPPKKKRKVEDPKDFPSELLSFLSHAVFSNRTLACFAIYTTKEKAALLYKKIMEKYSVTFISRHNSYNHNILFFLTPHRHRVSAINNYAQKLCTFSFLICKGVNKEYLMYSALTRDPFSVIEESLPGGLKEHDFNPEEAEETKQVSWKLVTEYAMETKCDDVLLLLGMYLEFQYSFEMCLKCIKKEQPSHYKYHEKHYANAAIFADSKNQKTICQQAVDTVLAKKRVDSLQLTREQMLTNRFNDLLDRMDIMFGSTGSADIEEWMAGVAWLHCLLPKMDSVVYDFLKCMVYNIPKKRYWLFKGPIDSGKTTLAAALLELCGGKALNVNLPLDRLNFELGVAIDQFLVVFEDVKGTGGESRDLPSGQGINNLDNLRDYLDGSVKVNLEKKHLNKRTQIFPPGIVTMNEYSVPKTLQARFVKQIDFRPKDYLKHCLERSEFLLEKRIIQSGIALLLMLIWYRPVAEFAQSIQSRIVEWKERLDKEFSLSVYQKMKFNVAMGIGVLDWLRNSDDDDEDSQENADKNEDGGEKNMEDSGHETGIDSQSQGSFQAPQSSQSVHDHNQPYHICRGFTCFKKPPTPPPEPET
Summary of the method: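 Purified TAg (10.8 ng/well, added from 14.4 ng/µL) in 100 mM Tris-HCl pH 7.4, 20 mM KCl, 6 mM MgCl2, 0.1 mg/mL BSA; control added before enzyme, preincubated 30 min ambient; 5 mM ATP stock added, 120 min ambient; 1.25 µL reaction. ADP Hunter fluorescence, ex/em 530/590 nm bottom read. % inhibition normalized to median enzyme control and high-dose control wells.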

[2] = Compound aggregation in steady-state ATP assays; assay type: physicochemical; conditions: 20-μL steady-state ATP assay; previously observed in the laboratory
BSC-40 cells = assay: Cytotoxicity in BSC-40 cells; assay type: cell-based, African green monkey; conditions: cells + compound only, 5 days
[3] = tested on: TAg-dependent DNA replication; assay: TAg-dependent DNA replication assay; assay type: biochemical, SV40; conditions: HeLa cell lysate, radiolabelled nucleotides
Summary of the method: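 TAg recruits replication machinery from HeLa cell lysate to copy a reporter plasmid carrying the SV40 origin, incorporating trace radiolabelled nucleotides over time. Test compound added at 30, 100 and 300 µM.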

[4] = tested on: Phosphopantetheinyl transferase; conditions: PubChem; cited from earlier work
Aldehyde dehydrogenase 1 = conditions: PubChem; cited from earlier work
[5] = tested on: Microtubule-associated protein tau; conditions: PubChem, tau aggregation; cited from earlier work
Mint1 = conditions: PubChem; cited from earlier work
[6] = tested on: Hydroxyprostaglandin dehydrogenase 15-(NAD) isoform 1; conditions: PubChem; cited from earlier work
[7] = tested on: Nuclear receptor ROR-gamma; conditions: PubChem; cited from earlier work
SV40 virus = assay: Cytoprotection assay with SV40 virus in BSC-40 cells; assay type: cell-based; conditions: 50 μM, BSC-40 cells + SV40, 120 h

Row | SMILES | effect on TAg-dependent DNA replication at 300 μM [3] | identified as hit (inhibitor) against target [4] | identified as hit (inhibitor) against target (Aldehyde dehydrogenase 1) | identified as hit (inhibitor) against target [5] | identified as hit (inhibitor) against target (Mint1) | identified as hit (inhibitor) against target [6] | identified as hit (inhibitor) against target [7] | also measured
1 | CC1=C(C(=O)OCc2ccccc2)C(c2ccc(-c3ccccc3)cc2)NC(=O)N1CCCCCC(=O)O (stereo not shown) [MAL2-11B, reference compound] | – | – | – | – | – | – | – | IC50 (TAg): 50 µM; inhibition of TAg activity ([1]; MAL2-11B at 100 μM final, average): 80%; IC50 ([1]; read-out: IC50, inhibition of TAg ATPase activity in the primary assay): 19.5 µM; final concentration at which compound aggregation was observed [2]: > 300 µM
2 | CC(C)(c1ccc(O)cc1)c1ccc(O)cc1 [SID 92277586, Bisphenol A] | complete inhibition | – | – | – | – | – | – | TC50 (50% toxic concentration) (BSC-40 cells): 7.94 µM; IC50 ([1]; IC50, inhibition of TAg ATPase activity in the primary assay): 41 µM and 41.4 µM; effect on TAg-dependent DNA replication at 100 μM ([3]; 100 μM): some inhibition
3 | Nc1nc2ccc(S(=O)(=O)N3CCCCC3)cc2s1 [SID 85281217] | – | Phosphopantetheinyl transferase | Aldehyde dehydrogenase 1 | Microtubule-associated protein tau | Mint1 | Hydroxyprostaglandin dehydrogenase 15-(NAD) isoform 1 | – | –
4 | Cc1cc(C)c2c(=O)n(CC(=O)Nc3cccc(Cl)c3C)sc2n1 [SID 85281218] | – | Phosphopantetheinyl transferase | – | Microtubule-associated protein tau | Mint1 | – | Nuclear receptor ROR-gamma | –
5 | ClC(Cl)(c1nnnn1-c1ccccc1)c1nnnn1-c1ccccc1 [SID 85281215] | DNA replication was absent | Phosphopantetheinyl transferase | Aldehyde dehydrogenase 1 | Microtubule-associated protein tau | Mint1 | Hydroxyprostaglandin dehydrogenase 15-(NAD) isoform 1 | Nuclear receptor ROR-gamma | sustained cell viability in the cytoprotection assay (SV40 virus): 16%
